# Data reported in ChEMBL document CHEMBL1158122, “Anti-inflammatory, anti-tumor-promoting, and cytotoxic activities of constituents of marigold (Calendula officinalis) flowers” (J Nat Prod, 2006).
# Tests used:
# [1] = system: NCI-H322M; experiment: Cytotoxicity against human NCI-H322M cells after 48 hrs by SRB assay; assay type: functional
# [2] = system: NCI-H460; experiment: Cytotoxicity against human NCI-H460 cells after 48 hrs by SRB assay; assay type: functional; conditions: NCI-H460, 48 h
# [3] = system: COLO 205; experiment: Cytotoxicity against human COLO205 cells after 48 hrs by SRB assay; assay type: functional; conditions: COLO 205, 48 h
# [4] = system: HCC 2998; experiment: Cytotoxicity against human HCC2998 cells after 48 hrs by SRB assay; assay type: functional; conditions: HCC 2998, 48 h
# [5] = Cytotoxicity against human HCT 116 cells after 48 hrs by SRB assay; assay type: functional; conditions: HCT-116, 48 h
# [6] = system: HT-29; experiment: Cytotoxicity against human HT-29 cells after 48 hrs by SRB assay; assay type: functional; conditions: HT-29, 48 h
# [7] = system: KM12; experiment: Cytotoxicity against human KM12 cells after 48 hrs by SRB assay; assay type: functional; conditions: KM12, 48 h
# [8] = system: SW-620; experiment: Cytotoxicity against human SW620 cells after 48 hrs by SRB assay; assay type: functional; conditions: SW-620, 48 h
# [9] = system: SF-268; experiment: Cytotoxicity against human SF-268 cells after 48 hrs by SRB assay; assay type: functional; conditions: SF-268, 48 h
# [10] = system: SF-295; experiment: Cytotoxicity against human SF-295 cells after 48 hrs by SRB assay; assay type: functional; conditions: SF-295, 48 h
# [11] = system: SNB-19; experiment: Cytotoxicity against human SNB-19 cells after 48 hrs by SRB assay; assay type: functional; conditions: SNB-19, 48 h
# [12] = system: U-251; experiment: Cytotoxicity against human U251 cells after 48 hrs by SRB assay; assay type: functional; conditions: U-251, 48 h
# How it was run: (§1)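 Tested in the NCI panel of 60 human tumour cell lines covering lung, colon, melanoma, renal, ovarian, breast and leukaemia. At least five concentrations were run in 10-fold dilutions starting from 10^-4 M. Exposure was continuous for 48 h. Growth or viability was estimated by sulforhodamine B protein staining, and GI50 values were reported.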
# [13] = system: LOX IMVI; experiment: Cytotoxicity against human LOX IMVI cells after 48 hrs by SRB assay; assay type: functional
# [14] = system: Malme-3M; experiment: Cytotoxicity against human MALME-3M cells after 48 hrs by SRB assay; assay type: functional
# [15] = system: SK-MEL-2; experiment: Cytotoxicity against human SK-MEL-2 cells after 48 hrs by SRB assay; assay type: functional; conditions: SK-MEL-2, 48 h
# [16] = Cytotoxicity against human SK MEL28 cells after 48 hrs by SRB assay; assay type: functional; conditions: SK-MEL-28, 48 h
# [17] = system: SK-MEL-5; experiment: Cytotoxicity against human SK-MEL-5 cells after 48 hrs by SRB assay; assay type: functional; conditions: SK-MEL-5, 48 h
# [18] = system: UACC-257; experiment: Cytotoxicity against human UACC-257 cells after 48 hrs by SRB assay; assay type: functional; conditions: UACC-257, 48 h; how it was run: as §1
# [19] = system: UACC-62; experiment: Cytotoxicity against human UACC-62 cells after 48 hrs by SRB assay; assay type: functional; conditions: UACC-62, 48 h; how it was run: as §1
# [20] = system: IGROV-1; experiment: Cytotoxicity against human IGROV1 cells after 48 hrs by SRB assay; assay type: functional; conditions: IGROV-1, 48 h
# [21] = system: OVCAR-3; experiment: Cytotoxicity against human OVCAR-3 cells after 48 hrs by SRB assay; assay type: functional; conditions: OVCAR-3, 48 h
# [22] = system: OVCAR-5; experiment: Cytotoxicity against human OVCAR5 cells after 48 hrs by SRB assay; assay type: functional; conditions: OVCAR-5, 48 h
# [23] = system: OVCAR-8; experiment: Cytotoxicity against human OVCAR8 cells after 48 hrs by SRB assay; assay type: functional; conditions: OVCAR-8, 48 h
# [24] = system: 786-0; experiment: Cytotoxicity against human 786-0 cells after 48 hrs by SRB assay; assay type: functional; conditions: 786-0, 48 h
# [25] = system: NCI-H23; experiment: Cytotoxicity against human NCI-H23 cells after 48 hrs by SRB assay; assay type: functional; conditions: NCI-H23, 48 h
# [26] = system: CAKI-1; experiment: Cytotoxicity against human Caki-1 cells after 48 hrs by SRB assay; assay type: functional; conditions: CAKI-1, 48 h
# [27] = system: RXF 393; experiment: Cytotoxicity against human […] cells after 48 hrs by SRB assay; assay type: functional; conditions: RXF 393, 48 h
# [28] = system: SN12C; experiment: Cytotoxicity against human SN12C cells after 48 hrs by SRB assay; assay type: functional
# [29] = system: TK-10; experiment: Cytotoxicity against human TK-10 cells after 48 hrs by SRB assay; assay type: functional; conditions: TK-10, 48 h; how it was run: as §1
# [30] = system: UO-31; experiment: Cytotoxicity against human UO-31 cells after 48 hrs by SRB assay; assay type: functional; conditions: UO-31, 48 h; how it was run: as §1
# [31] = system: PC-3; experiment: Cytotoxicity against human PC-3 cells after 48 hrs by SRB assay; assay type: functional; conditions: PC-3, 48 h
# [32] = system: MCF7; experiment: Cytotoxicity against human MCF7 cells after 48 hrs by SRB assay; assay type: functional; conditions: MCF7, 48 h
# [33] = system: NCI/ADR-RES; experiment: Cytotoxicity against human NCI/ADR-RES cells after 48 hrs by SRB assay; assay type: functional
# [34] = system: MDA-MB-231; experiment: Cytotoxicity against human MDA-MB-231 cells after 48 hrs by SRB assay; assay type: functional; conditions: MDA-MB-231, 48 h
# [35] = Cytotoxicity against human Hs 578T cells after 48 hrs by SRB assay; assay type: functional
# [36] = system: MDA-MB-435; experiment: Cytotoxicity against human MDA-MB-435 cells after 48 hrs by SRB assay; assay type: functional; conditions: MDA-MB-435, 48 h
# [37] = system: BT-549; experiment: Cytotoxicity against human BT-549 cells after 48 hrs by SRB assay; assay type: functional; conditions: BT-549, 48 h
# [38] = system: T47D; experiment: Cytotoxicity against human T47D cells after 48 hrs by SRB assay; assay type: functional; how it was run: as §1
# [39] = system: HCT-15; experiment: Cytotoxicity against human HCT-15 cells after 48 hrs by SRB assay; assay type: functional; conditions: HCT-15, 48 h
# [40] = system: Raji; experiment: Inhibition of TPA-induced EBV-early antigen activation in human Raji cells at 1000 molar ratio relative to TPA; assay type: cell-based; set-up: scale not given: the % may be the effect or the level left; conditions: human gammaherpesvirus 4
# [41] = system: Raji; experiment: Inhibition of TPA-induced EBV-early antigen activation in human Raji cells at 500 molar ratio relative to TPA; assay type: cell-based; set-up: scale not given: the % may be the effect or the level left; conditions: human gammaherpesvirus 4
# [42] = system: Raji; experiment: Inhibition of TPA-induced EBV-early antigen activation in human Raji cells at 100 molar ratio relative to TPA; assay type: cell-based; set-up: scale not given: the % may be the effect or the level left; conditions: human gammaherpesvirus 4
# [43] = system: Raji; experiment: Inhibition of TPA-induced EBV-early antigen activation in human Raji cells at 10 molar ratio relative to TPA; assay type: cell-based; set-up: scale not given: the % may be the effect or the level left; conditions: human gammaherpesvirus 4
# [44] = Inhibition of TPA-induced EBV-early antigen activation in human Raji cells relative to TPA; assay type: cell-based, human gammaherpesvirus 4
# [45] = Cytotoxicity against human Raji cells assessed as cell viability at 1000 molar ratio; assay type: cell-based; conditions: read-out: Activity
# How it was run: (§2)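 Raji cells were treated with 32 pmol TPA to induce EBV early antigen activation. The test agent was added at 10, 100, 500 or 1000 mol ratio relative to TPA, and Raji cell viability was measured alongside EA activation.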
# [46] = Cytotoxicity against human Raji cells assessed as cell viability at 500 molar ratio; assay type: cell-based; conditions: read-out: Activity; how it was run: as §2
# [47] = Cytotoxicity against human Raji cells assessed as cell viability at 100 molar ratio; assay type: cell-based; conditions: read-out: Activity; how it was run: as §2
# [48] = Cytotoxicity against human Raji cells assessed as cell viability at 10 molar ratio; assay type: cell-based; conditions: read-out: Activity; how it was run: as §2
# [49] = system: Mus musculus; experiment: Antiinflammatory activity against TPA-induced ear edema in mouse; assay type: functional
# How it was run: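 Specific-pathogen-free female ICR mice were housed five per cage at 24 ± 2 °C. Inflammation was induced on the ear with TPA at 1 µg/ear, and the test agent was applied per ear. Ear edema inhibition was expressed as ID50 in mg per ear.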
# [50] = system: HL-60; experiment: Cytotoxicity against human HL-60 cells after 48 hrs by SRB assay; assay type: functional; conditions: HL-60, 48 h
# [51] = system: CCRF-CEM; experiment: Cytotoxicity against human CCRF-CEM cells after 48 hrs by SRB assay; assay type: functional
# [52] = system: K562; experiment: Cytotoxicity against human K-562 cells after 48 hrs by SRB assay; assay type: functional; conditions: K562, 48 h
# [53] = system: MOLT-4; experiment: Cytotoxicity against human MOLT-4 cells after 48 hrs by SRB assay; assay type: functional; conditions: MOLT-4, 48 h
# [54] = system: RPMI-8226; experiment: Cytotoxicity against human RPMI8226 cells after 48 hrs by SRB assay; assay type: functional; conditions: RPMI-8226, 48 h
# [55] = system: A549; experiment: Cytotoxicity against human A549 cells after 48 hrs by SRB assay; assay type: functional; conditions: A549, 48 h
# [56] = system: EKVX; experiment: Cytotoxicity against human EKVX cells after 48 hrs by SRB assay; assay type: functional
# [57] = system: HOP-62; experiment: Cytotoxicity against human HOP-62 cells after 48 hrs by SRB assay; assay type: functional; conditions: HOP-62, 48 h
# [58] = system: HOP-92; experiment: Cytotoxicity against human HOP-92 cells after 48 hrs by SRB assay; assay type: functional; conditions: HOP-92, 48 h
# [59] = system: NCI-H226; experiment: Cytotoxicity against human NCI-H226 cells after 48 hrs by SRB assay; assay type: functional; conditions: NCI-H226, 48 h
# [60] = system: ACHN; experiment: Cytotoxicity against human ACHN cells after 48 hrs by SRB assay; assay type: functional
structure (smiles),measurement,setting,value
CCCCOC(=O)[C@H]1O[C@@H](O[C@H]2CC[C@]3(C)[C@H]4CC=C5[C@@H]6CC(C)(C)CC[C@]6(C(=O)O[C@@H]6O[C@H](CO)[C@@H](O)[C@H](O)[C@H]6O)CC[C@@]5(C)[C@]4(C)CC[C@H]3C2(C)C)[C@H](O)[C@@H](O)[C@@H]1O,GI50,[1],4080 nM
same,GI50,[2],2510 nM
same,GI50,[3],1360 nM
same,GI50,[4],890 nM
same,GI50,[5],1120 nM
same,GI50,[6],2070 nM
same,GI50,[7],2080 nM
same,GI50,[8],1930 nM
same,GI50,[9],2170 nM
same,GI50,[10],2560 nM
same,GI50,[11],1440 nM
same,GI50,[12],1060 nM
same,GI50,[13],810 nM
same,GI50,[14],1470 nM
same,GI50,[15],1850 nM
same,GI50,[16],2600 nM
same,GI50,[17],930 nM
same,GI50,[18],4180 nM
same,GI50,[19],890 nM
same,GI50,[20],1700 nM
same,GI50,[21],3270 nM
same,GI50,[22],3070 nM
same,GI50,[23],4280 nM
same,GI50,[24],1560 nM
same,GI50,[25],1480 nM
same,GI50,[26],17200 nM
same,GI50,[27],1650 nM
same,GI50,[28],1390 nM
same,GI50,[29],1850 nM
same,GI50,[30],12700 nM
same,GI50,[31],1260 nM
same,GI50,[32],1600 nM
same,GI50,[33],> 50000 nM
same,GI50,[34],1150 nM
same,GI50,[35],1620 nM
same,GI50,[36],2520 nM
same,GI50,[37],1700 nM
same,GI50,[38],1750 nM
same,GI50,[39],6730 nM
same,Activity,[40],10.1%
same,Activity,[41],48.1%
same,Activity,[42],70%
same,Activity,[43],100%
same,IC50,[44],479 molar ratio
same,viability at 1000 molar ratio,[45],70%
same,viability at 500 molar ratio,[46],> 80%
same,viability at 100 molar ratio,[47],> 80%
same,viability at 10 molar ratio,[48],> 80%
same,ID50,[49],0.07 mg
same,GI50,[50],1210 nM
same,GI50,[51],23100 nM
same,GI50,[52],1580 nM
same,GI50,[53],1000 nM
same,GI50,[54],780 nM
same,GI50,[55],1830 nM
same,GI50,[56],3390 nM
same,GI50,[57],2220 nM
same,GI50,[58],1040 nM
same,GI50,[59],1490 nM
same,GI50,[60],6290 nM
